The values below come from publication PMC7490525 (Biochemistry and Biophysics Reports, 2020).

Like-named read-outs stand apart in the source and are kept apart here. Marks after values point to notes of the source that are not given here.

For data set [1], the system named is organic anion transporting polypeptides (OATPs). Put plainly: Effect of coincubated or pretreated compounds on BSP uptake by Caco-2 cells. In kind it is cell-based, human. Particulars: 37 °C, 5 min; for Decrease of BSP uptake on coincubation: 5 μM BSP with 100 μM compound, Caco-2 cells; for Ki: read-out: Inhibition constant (Ki) for BSP uptake, Dixon plot, competitive, 2, 5 or 10 μM BSP, PFCA 25, 50 or 100 μM, pH 6.0.

For data set [2], the system named is Caco-2 cells. The experiment in a line: Uptake of BSP from the apical membrane of Caco-2 cells. The class given is in vitro ADME, human. In outline: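 Confluent Caco-2 cells (passage 54–70, 2 weeks on collagen) preincubated 20 min, then exposed to BSP in Hanks' buffer with glucose plus MES or HEPES. Conditions: 5 μM for 5 min at 37 °C pH 6.0 (control); pH 5.0/7.4/8.5; 4 °C; or Na+-free (KCl or choline chloride). Time course ran to 60 min; varied concentrations were fitted to carrier-mediated plus diffusion terms. Cell extracts normalised to protein; n=3–8.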

The test system of data set [3] is Caco-2 cells. Particulars: cited from earlier work.
Data set [4] concerns organic anion transporting polypeptides (OATPs). The conditions noted are these: Caco-2 cells; cited from earlier work.
The test system of data set [5] is Caco-2 cells. The class given is in vitro ADME, human. Particulars: 1 μM PFCA, pH 6.0, 37 °C, 5 min.
Data set [6] deals with Caco-2 cells. The conditions noted are these: cited from earlier work. This is another data set of the same source.
Setting [7] is: 5 μM BSP, 37 °C, pH 6.0, up to 60 min.
Where [8] appears, read: Caco-2 cells, 37 °C, pH 6.0, 5 min, BSP 0.5–100 μM.
Where [9] appears, read: coincubation of 5 μM BSP with 100 μM compound.

As to `O=C(O)C(F)(F)C(F)(F)C(F)(F)C(F)(F)C(F)(F)C(F)(F)C(F)(F)C(F)(F)C(F)(F)C(F)(F)F` [PFUnDA, perfluoroundecanoic acid], the “Decrease of BSP uptake on coincubation” value in data set [1] is reported as 27–55%.
A word on the Km: it is the substrate concentration at which the rate is half of its maximum. `O=C1OC(c2ccc(O)c(S(=O)(=O)O)c2)(c2ccc(O)c(S(=O)(=O)O)c2)c2c(Br)c(Br)c(Br)c(Br)c21` [BSP, sulfobromophthalein]: the “Relative uptake rate (% of control)” value in the data set on Caco-2 cells [2] (5 μM BSP, 4 °C and pH 6.0, 5 min, control 37 °C and pH 6.0) is reported as 49.9 ± 3.1 ^d % of control; in the data set with Caco-2 cells [2] (5 μM BSP, 37 °C and pH 5.0, 5 min, control 37 °C and pH 6.0), 101.7 ± 5.1 % of control; with Caco-2 cells [2] (5 μM BSP, 37 °C and pH 7.4, 5 min, control 37 °C and pH 6.0), 105.2 ± 5.3 % of control; in the data set with Caco-2 cells [2] (5 μM BSP, 37 °C and pH 8.5, 5 min, control 37 °C and pH 6.0), 101.6 ± 1.3 % of control; with Caco-2 cells [2] (5 μM BSP, 37 °C, 5 min, Na+-free medium (NaCl replaced with KCl)), 95.0 ± 7.4 % of control; in the data set with Caco-2 cells [2] (5 μM BSP, 37 °C, 5 min, Na+-free medium (NaCl replaced with choline chloride)), 81.0 ± 4.0 % of control. Besides, the “Time at which BSP uptake plateaued” value with Caco-2 cells [2] (setting [7]) was “about 15 min”. Further, in the data set with Caco-2 cells [2] (setting [7]), the “Time until which BSP uptake increased linearly” value was 10 min. In addition, the “Reduction of BSP uptake at low temperature” value in the data set on Caco-2 cells [2] (4 °C, pH 6.0, versus 37 °C) is listed as 50%. Further, the “Contribution of carrier-mediated uptake to BSP uptake” value in the data set on Caco-2 cells [2] (Caco-2 cells) is “approximately 70%”. Besides, the “Contribution of uptake via simple diffusion to BSP uptake” value in the data set with Caco-2 cells [2] (Caco-2 cells) is about 30%. Moreover, in the data set on Caco-2 cells [2] (setting [8]), the “Vmax of BSP uptake” value is listed as 1.15 ± 0.07 nmol (mg protein)^−1 (5 min)^−1. In addition, the “kd (coefficient of passive diffusion) of BSP uptake” value in the data set on Caco-2 cells [2] (setting [8]) is reported as 38.2 ± 0.53 μL (mg protein)^−1 (5 min)^−1. For the same molecule, the Michaelis constant (Km) in the data set with Caco-2 cells [2] (read-out: Km of BSP uptake, Caco-2 cells, 37 °C, pH 6.0, 5 min, BSP 0.5–100 μM) was found to be 13.9 ± 1.3 µM.
In the case of `COc1ccc(Cl)cc1C(=O)NCCc1ccc(S(=O)(=O)NC(=O)NC2CCCCC2)cc1` [Glibenclamide, glibenclamide], in data set [1], the “Decrease of BSP uptake on coincubation” value is 48%. Besides, in data set [1] (setting [9]), the “Relative uptake rate of BSP (% of control)” value is recorded as 52.2 ± 3.5 ^d % of control.
Consider `[N-]=[N+]=[N-].[Na+]` [NaN3, sodium azide], for which the “Relative uptake rate of BSP (% of control)” value in data set [1] (cells treated with 10 mM NaN3 for 20 min, then 5 μM BSP) was 106.4 ± 6.8 % of control.
Usually Ki stands for the equilibrium dissociation constant of an inhibitor or competing ligand from its target. Consider `O=C(O)C(F)(F)C(F)(F)C(F)(F)C(F)(F)C(F)(F)C(F)(F)C(F)(F)C(F)(F)C(F)(F)F` [PFDA, perfluorodecanoic acid], for which, in data set [1], the “Decrease of BSP uptake on coincubation” value is given as 27–55% and the Ki turned out to be 43.2 ± 0.3 µM.
Regarding `C[C@]12CC[C@@H]3c4ccc(OS(=O)(=O)O)cc4CC[C@H]3[C@@H]1CCC2=O` [estrone-3-sulfate], the Km with Caco-2 cells [3] (read-out: Km of estrone-3-sulfate, ref Gram et al. [27]) is 23 µM; in the data set on Caco-2 cells [3] (read-out: Km of estrone-3-sulfate, ref Kis et al. [26]) it was 6 µM; with Caco-2 cells [3] (read-out: Km of estrone-3-sulfate, ref Sai et al. [4]), 1.8 µM. Besides, the “Decrease of BSP uptake on coincubation” value in data set [4] is reported as 39%.
In the case of `O=C(O)C(F)(F)C(F)(F)C(F)(F)C(F)(F)C(F)(F)F` [PFHxA, Perfluorohexanoic acid], in the data set on Caco-2 cells [5], the “Uptake of PFCA by Caco-2 cells (rank among C6–C12)” value (“Uptake of PFCA by Caco-2 cells” below) is “the lowest”.
As to `O=[N+]([O-])c1ccc(O)c([N+](=O)[O-])c1` [DNP, 2,4-dinitrophenol], the “Relative uptake rate of BSP (% of control)” value in data set [1] (cells treated with 1 mM DNP for 20 min, then 5 μM BSP) was 105.9 ± 10.0 % of control.
Take `O=C(O)C(F)(F)C(F)(F)C(F)(F)C(F)(F)C(F)(F)C(F)(F)F` [PFHpA, perfluoroheptanoic acid]: in data set [1], the “Decrease of BSP uptake on coincubation” value was 27–55%.
In the case of `O=S(=O)(O)C(F)(F)C(F)(F)C(F)(F)C(F)(F)C(F)(F)C(F)(F)C(F)(F)C(F)(F)F` [PFOS, perfluorooctane sulfonate], in data set [1], the “Decrease of BSP uptake on coincubation” value is given as 54%. Further, in data set [1] (setting [9]), the “Relative uptake rate of BSP (% of control)” value was 46.1 ± 4.5 ^d % of control.
For `O=C(O)C(F)(F)C(F)(F)C(F)(F)C(F)(F)C(F)(F)C(F)(F)C(F)(F)F` [PFOA, Perfluorooctanoic acid], the “Uptake of PFCA by Caco-2 cells” value in the data set on Caco-2 cells [5] is reported as “third highest”. Moreover, in data set [1], the “Decrease of BSP uptake on coincubation” value is 27–55% and the Ki was 62.2 ± 1.3 µM. Moreover, in the data set on Caco-2 cells [6] (PFOA 1–500 μM), the “Vmax of PFOA uptake” value was 457 pmol/mg protein/min. Also, in the data set with Caco-2 cells [6] (read-out: Km of PFOA uptake, PFOA 1–500 μM), the Michaelis-Menten constant (Km) is 8.3 µM.
Consider `O=C(O)C(F)(F)C(F)(F)C(F)(F)C(F)(F)C(F)(F)C(F)(F)C(F)(F)C(F)(F)F` [PFNA, perfluorononanoic acid], for which, in the data set with Caco-2 cells [5], the “Uptake of PFCA by Caco-2 cells” value is on record as “the highest”. Besides, in data set [1], the “Decrease of BSP uptake on coincubation” value is on record as 27–55% and the Ki was 35.3 ± 0.1 µM.
Consider `CO[C@H]1/C=C/O[C@@]2(C)Oc3c(C)c(O)c4c(O)c(cc(O)c4c3C2=O)NC(=O)/C(C)=C\C=C\[C@H](C)[C@H](O)[C@@H](C)[C@@H](O)[C@@H](C)[C@H](OC(C)=O)[C@@H]1C` [rifamycin SV], for which the “Decrease of BSP uptake on coincubation” value in data set [4] was 40%.
